The term efflux ratio denotes a quotient of directional permeabilities that is used to spot active efflux. Broadly, the Papp A→B is the apparent permeability from the apical to the basolateral side of a cell layer. As a reminder, the clearance is the rate of elimination divided by the concentration. The low end stands for a low capacity for elimination, the high end for a high capacity for elimination.

For the first data set, the target named is T1, Guanylate cyclase soluble subunit alpha-1 (Rattus norvegicus) (UniProt P19686).
T1 sequence (whole entry): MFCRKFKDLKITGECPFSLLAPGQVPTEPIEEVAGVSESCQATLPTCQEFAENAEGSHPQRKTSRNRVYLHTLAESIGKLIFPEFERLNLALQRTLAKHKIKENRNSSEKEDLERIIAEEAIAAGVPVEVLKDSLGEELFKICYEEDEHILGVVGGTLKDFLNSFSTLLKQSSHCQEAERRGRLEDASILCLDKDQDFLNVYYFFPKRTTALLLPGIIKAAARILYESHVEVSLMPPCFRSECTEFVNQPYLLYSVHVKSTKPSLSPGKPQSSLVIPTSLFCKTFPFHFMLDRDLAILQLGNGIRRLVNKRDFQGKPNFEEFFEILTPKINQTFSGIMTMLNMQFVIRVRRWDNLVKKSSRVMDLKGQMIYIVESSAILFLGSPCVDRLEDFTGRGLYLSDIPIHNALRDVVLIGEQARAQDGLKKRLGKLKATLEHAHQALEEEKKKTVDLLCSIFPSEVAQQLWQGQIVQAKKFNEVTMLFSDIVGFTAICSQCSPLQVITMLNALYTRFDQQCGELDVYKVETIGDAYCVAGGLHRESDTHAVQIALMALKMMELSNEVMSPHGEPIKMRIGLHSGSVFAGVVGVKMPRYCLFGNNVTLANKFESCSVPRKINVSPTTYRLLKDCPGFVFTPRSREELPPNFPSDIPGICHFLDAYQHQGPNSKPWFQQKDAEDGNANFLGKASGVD
The data set can be described thus: Stimulation of rat recombinant sGCalpha1 subunit expressed in CHO cells using alpha-[32P]GTP as substrate assessed as >=3 fold increase in [32P]cGMP formation after 10 mins by radioimmunoassay. It is filed as cell-based.
Conditions: not given
Turning to `Nc1nc(-c2nn(Cc3ccccc3F)c3ncccc23)nc(N)c1NC(=O)OCC(F)(F)F`, the MEC came to 0.2 µM.
On the same count and under the same terms, under `COC(=O)N(Cc1ccccc1F)c1c(N)nc(-c2nn(Cc3ccccc3F)c3ncccc23)nc1N` stands 0.1 µM.
For the compound `COC(=O)N(CCO)c1c(N)nc(-c2nn(Cc3ccccc3F)c3ncccc23)nc1N`, the MEC was determined as 0.3 µM.
On to `COC(=O)N(CC(F)(F)F)c1c(N)nc(-c2nn(Cc3ccccc3F)c3ncccc23)nc1N`, for which the MEC is 0.1 µM.
On to `CC(C)OC(=O)Nc1c(N)nc(-c2nn(Cc3ccccc3F)c3ncccc23)nc1N`, for which the MEC turned out to be 0.8 µM.
The same measure, in the same setting: in the case of `COC(=O)N(Cc1cccc(F)c1)c1c(N)nc(-c2nn(Cc3ccccc3F)c3ncccc23)nc1N` it was 0.2 µM; in that of `CC1(C)CN(c2c(N)nc(-c3nn(Cc4ccccc4F)c4ncccc34)nc2N)C(=O)O1`, 0.2 µM.
`Nc1nc(-c2nn(Cc3ccccc3F)c3ncccc23)nc(N)c1N1C[C@@H](C(F)(F)F)OC1=O`: the MEC worked out at 0.03 µM.
On to `COC(=O)Nc1c(N)nc(-c2nn(Cc3ccccc3F)c3ncccc23)nc1N`, for which the MEC was found to be 0.3 µM.
On the same count and under the same terms, under `COC(=O)Nc1c(N)nc(-c2nn(Cc3ccccc3F)c3nnccc23)nc1N` stands 2 µM.
As to `COC(=O)N(CC(F)F)c1c(N)nc(-c2nn(Cc3ccccc3F)c3ncccc23)nc1N`, the MEC was 0.1 µM.
Same read-out and setting: under `COC(=O)N(Cc1ccc(F)cc1)c1c(N)nc(-c2nn(Cc3ccccc3F)c3ncccc23)nc1N` stands 0.7 µM.

Tested on in another data set: not listed separately
The data set can be described thus: Efflux ratio of apparent permeability in human Caco2 cells. It is filed as ADME, cell-based. Conditions: Caco-2. The procedure, abridged: (§1)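 Caco-2 cells grown 14−16 d on inserts. Compound dissolved in DMSO and diluted to final 2 μM in HBSS with glucose (19.9 mM) and HEPES (9.8 mM). Added apically (A−B) or basolaterally, incubated 2 h at 37 °C. Both compartments analysed by LC-MS to calculate Papp. Efflux ratio = Papp B−A/Papp A−B. Lucifer yellow monolayer integrity check.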
Background: Passage across Caco-2 layers is used to estimate intestinal permeability.
Turning to `COC(=O)Nc1c(N)nc(-c2nn(Cc3ccccc3F)c3ncccc23)nc1N`, the efflux ratio came out at 5.

Tested on in another data set: not listed separately
Description: Clearance in rat hepatocytes at 1 uM up to 90 mins by LC-MS/MS analysis.
Conditions: not given
It is filed as ADME, cell-based, Hepatocyte. The procedure, abridged:
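Rat hepatocytes at 1 × 10^6 viable cells/mL (trypan blue-corrected) in Williams' medium E, 1 μM substrate, MeCN ≤1%, 37 °C, pH 7.4. Sampled at 2−90 min, quenched with MeCN, analysed by LC-MS/MS.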
In the case of `Nc1nc(-c2nn(Cc3ccccc3F)c3ncccc23)nc(N)c1NC(=O)OCC(F)(F)F`, the CLhep predicted at 1 µM was 35 mL/min/kg.
`COC(=O)N(Cc1ccccc1F)c1c(N)nc(-c2nn(Cc3ccccc3F)c3ncccc23)nc1N`: the CLhep predicted at 1 µM is 53.3 mL/min/kg.
Still for that read-out and setting: under `COC(=O)N(CCO)c1c(N)nc(-c2nn(Cc3ccccc3F)c3ncccc23)nc1N` stands 61.7 mL/min/kg; under `COC(=O)N(CC(F)(F)F)c1c(N)nc(-c2nn(Cc3ccccc3F)c3ncccc23)nc1N`, 15 mL/min/kg; under `CC(C)OC(=O)Nc1c(N)nc(-c2nn(Cc3ccccc3F)c3ncccc23)nc1N`, 15 mL/min/kg.
On the same count and under the same terms, under `COC(=O)N(Cc1cccc(F)c1)c1c(N)nc(-c2nn(Cc3ccccc3F)c3ncccc23)nc1N` stands 53.3 mL/min/kg; under `CC1(C)CN(c2c(N)nc(-c3nn(Cc4ccccc4F)c4ncccc34)nc2N)C(=O)O1`, 21.7 mL/min/kg.
Take `Nc1nc(-c2nn(Cc3ccccc3F)c3ncccc23)nc(N)c1N1C[C@@H](C(F)(F)F)OC1=O`: the CLhep predicted at 1 µM was 26.7 mL/min/kg.
The same measure, in the same setting: in the case of `COC(=O)Nc1c(N)nc(-c2nn(Cc3ccccc3F)c3ncccc23)nc1N` it was 1.67 mL/min/kg.
Still for that read-out and setting: under `COC(=O)Nc1c(N)nc(-c2nn(Cc3ccccc3F)c3nnccc23)nc1N` stands under 1.67 mL/min/kg; under `COC(=O)N(CC(F)F)c1c(N)nc(-c2nn(Cc3ccccc3F)c3ncccc23)nc1N`, 6.67 mL/min/kg.
Still for that read-out and setting: under `COC(=O)N(Cc1ccc(F)cc1)c1c(N)nc(-c2nn(Cc3ccccc3F)c3ncccc23)nc1N` stands 40 mL/min/kg.

Tested on in a further data set: not listed separately
The data set can be described thus: Apparent permeability across apical to basolateral side in human Caco2 cells at 2 uM after 2 hrs by LC-MS analysis. It counts as ADME, cell-based. The note with it: Caco-2. The procedure, abridged: as §1
For `COC(=O)Nc1c(N)nc(-c2nn(Cc3ccccc3F)c3ncccc23)nc1N`, the Papp A→B at 2 h, 2 µM is 7.9 ×10⁻⁶ cm/s.

Tested on in another data set: not listed separately
The data set can be described thus: Clearance in iv dosed Wistar rat blood after 24 hrs by LC-MS analysis. It counts as ADME, organism-based. Conditions: whole blood. The procedure, abridged:
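Male Wistar rats and female beagle dogs. iv in plasma/DMSO (rat) or H2O/PEG 400/EtOH (dog). Oral gavage in H2O/PEG 400/EtOH for both. Rats jugular-catheterised ≥1 d before dosing. Usually >10 blood samples, at least two after 24 h. Plasma quantified by LC-MS with internal standard. CL, t1/2, Vss and F calculated from plasma curves. Blood clearance via blood/plasma ratio (20 min blood incubation).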
`COC(=O)Nc1c(N)nc(-c2nn(Cc3ccccc3F)c3nnccc23)nc1N` had a clearance of 63.3 mL/min/kg.

Values taken from ChEMBL document CHEMBL4014344, “Discovery of the Soluble Guanylate Cyclase Stimulator Vericiguat (BAY 1021189) for the Treatment of Chronic Heart Failure” (J Med Chem, 2017).
